Laboratory results: ChEMBL document CHEMBL4118098, “Discovery of DS28120313 as a potent orally active hepcidin production inhibitor: Design and optimization of novel 4,6-disubstituted indazole derivatives” (Bioorg Med Chem Lett, 2017)
Blank lines part the entries; values can stand above or below the compound they belong to.

Legend:
[1] = target: Inhibitor of nuclear factor kappa-B kinase subunit beta (Homo sapiens) (UniProt O14920); assay: Inhibition of IKK-beta (unknown origin) at 0.19 uM relative to control
[2] = target: Ephrin type-A receptor 4 (Homo sapiens) (UniProt P54764); assay: Inhibition of EPHA4 (unknown origin) at 0.19 uM relative to control
Chain of Ephrin type-A receptor 4 (Homo sapiens) (P54764 whole entry, the tested form may be a part): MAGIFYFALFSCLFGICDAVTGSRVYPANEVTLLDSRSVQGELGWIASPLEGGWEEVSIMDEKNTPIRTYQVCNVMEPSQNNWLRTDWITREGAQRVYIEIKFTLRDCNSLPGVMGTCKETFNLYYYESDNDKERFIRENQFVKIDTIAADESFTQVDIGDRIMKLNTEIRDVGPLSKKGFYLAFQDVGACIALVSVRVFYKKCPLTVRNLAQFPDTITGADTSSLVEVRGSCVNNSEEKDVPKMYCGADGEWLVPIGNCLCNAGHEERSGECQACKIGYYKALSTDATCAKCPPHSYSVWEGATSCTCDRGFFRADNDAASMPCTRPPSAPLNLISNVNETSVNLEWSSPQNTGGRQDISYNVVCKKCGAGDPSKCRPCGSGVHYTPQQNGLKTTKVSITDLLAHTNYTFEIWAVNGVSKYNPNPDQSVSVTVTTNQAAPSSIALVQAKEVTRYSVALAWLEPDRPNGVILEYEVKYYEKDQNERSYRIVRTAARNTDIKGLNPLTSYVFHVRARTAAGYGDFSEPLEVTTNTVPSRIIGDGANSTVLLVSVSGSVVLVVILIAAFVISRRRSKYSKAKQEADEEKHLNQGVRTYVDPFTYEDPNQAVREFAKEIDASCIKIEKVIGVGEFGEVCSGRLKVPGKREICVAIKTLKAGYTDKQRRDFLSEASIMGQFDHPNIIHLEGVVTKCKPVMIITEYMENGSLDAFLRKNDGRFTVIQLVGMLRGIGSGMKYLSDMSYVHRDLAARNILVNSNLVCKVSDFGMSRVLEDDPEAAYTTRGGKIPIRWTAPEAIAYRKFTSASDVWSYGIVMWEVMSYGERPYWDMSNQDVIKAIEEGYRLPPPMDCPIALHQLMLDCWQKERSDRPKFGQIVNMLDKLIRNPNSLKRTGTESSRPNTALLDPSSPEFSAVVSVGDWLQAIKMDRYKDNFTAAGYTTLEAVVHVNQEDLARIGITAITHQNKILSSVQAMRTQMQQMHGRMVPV

[3] = target: PAS domain-containing serine/threonine-protein kinase (Homo sapiens) (UniProt Q96RG2); assay: Inhibition of PASK (unknown origin) at 0.19 uM relative to control
[4] = target: Ephrin type-A receptor 1 (Homo sapiens) (UniProt P21709); assay: Inhibition of EPHA1 (unknown origin) at 0.19 uM relative to control
[5] = target: Glycogen synthase kinase-3 beta (Homo sapiens) (UniProt P49841); assay: Inhibition of GSK3b (unknown origin) at 0.19 uM relative to control
[6] = target: Interleukin-1 receptor-associated kinase 4 (Homo sapiens) (UniProt Q9NWZ3); assay: Inhibition of IRAK4 (unknown origin) at 0.19 uM relative to control
Chain of Interleukin-1 receptor-associated kinase 4 (Homo sapiens) (Q9NWZ3 whole entry): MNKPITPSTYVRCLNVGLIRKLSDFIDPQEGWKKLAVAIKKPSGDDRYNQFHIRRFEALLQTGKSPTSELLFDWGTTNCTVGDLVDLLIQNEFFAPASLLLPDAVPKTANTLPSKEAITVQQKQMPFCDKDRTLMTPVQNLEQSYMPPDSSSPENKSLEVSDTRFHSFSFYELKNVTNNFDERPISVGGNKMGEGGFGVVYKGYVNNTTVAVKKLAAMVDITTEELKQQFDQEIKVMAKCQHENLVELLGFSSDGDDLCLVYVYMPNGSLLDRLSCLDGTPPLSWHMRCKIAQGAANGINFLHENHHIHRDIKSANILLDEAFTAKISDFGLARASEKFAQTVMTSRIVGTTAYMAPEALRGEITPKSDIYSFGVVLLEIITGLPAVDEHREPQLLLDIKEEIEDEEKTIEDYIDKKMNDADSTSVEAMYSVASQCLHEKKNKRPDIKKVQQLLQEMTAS

[7] = target: Platelet-derived growth factor receptor beta (Homo sapiens) (UniProt P09619); assay: Inhibition of PDGFR beta (unknown origin) at 0.19 uM relative to control
[8] = target: Protein kinase C theta type (Homo sapiens) (UniProt Q04759); assay: Inhibition of PKC-theta (unknown origin) at 0.19 uM relative to control
[9] = target: Protein kinase C delta type (Homo sapiens) (UniProt Q05655); assay: Inhibition of PKC-delta (unknown origin) at 0.19 uM relative to control
[10] = target: Dual specificity tyrosine-phosphorylation-regulated kinase 1B (Homo sapiens) (UniProt Q9Y463); assay: Inhibition of DYRK1B (unknown origin) at 0.19 uM relative to control
[11] = target: Aurora kinase A (Homo sapiens) (UniProt O14965); assay: Inhibition of AurA (unknown origin) at 0.19 uM relative to control
[12] = target: Serine/threonine-protein kinase PAK 2 (Homo sapiens) (UniProt Q13177); assay: Inhibition of PAK2 (unknown origin) at 0.19 uM relative to control
[13] = target: CDK4/Cyclin D3 (Homo sapiens) (UniProt P11802+P30281); assay: Inhibition of CDK4/CyclinD3 (unknown origin) at 0.19 uM relative to control; type: protein-complex assay
[14] = test system: Leucine-rich repeat serine/threonine-protein kinase 2 (Homo sapiens), Q5S007 [G2019S]; assay: Inhibition of LRRK2 G2019S mutant (unknown origin) at 0.19 uM relative to control
[15] = target: Serine/threonine-protein kinase 3 (Homo sapiens) (UniProt Q13188); assay: Inhibition of MST2 (unknown origin) at 0.19 uM relative to control
[16] = target: Insulin receptor (Homo sapiens) (UniProt P06213); assay: Inhibition of INSR (unknown origin) at 0.19 uM relative to control
Chain of Insulin receptor (Homo sapiens) (P06213 28-758 limits assumed): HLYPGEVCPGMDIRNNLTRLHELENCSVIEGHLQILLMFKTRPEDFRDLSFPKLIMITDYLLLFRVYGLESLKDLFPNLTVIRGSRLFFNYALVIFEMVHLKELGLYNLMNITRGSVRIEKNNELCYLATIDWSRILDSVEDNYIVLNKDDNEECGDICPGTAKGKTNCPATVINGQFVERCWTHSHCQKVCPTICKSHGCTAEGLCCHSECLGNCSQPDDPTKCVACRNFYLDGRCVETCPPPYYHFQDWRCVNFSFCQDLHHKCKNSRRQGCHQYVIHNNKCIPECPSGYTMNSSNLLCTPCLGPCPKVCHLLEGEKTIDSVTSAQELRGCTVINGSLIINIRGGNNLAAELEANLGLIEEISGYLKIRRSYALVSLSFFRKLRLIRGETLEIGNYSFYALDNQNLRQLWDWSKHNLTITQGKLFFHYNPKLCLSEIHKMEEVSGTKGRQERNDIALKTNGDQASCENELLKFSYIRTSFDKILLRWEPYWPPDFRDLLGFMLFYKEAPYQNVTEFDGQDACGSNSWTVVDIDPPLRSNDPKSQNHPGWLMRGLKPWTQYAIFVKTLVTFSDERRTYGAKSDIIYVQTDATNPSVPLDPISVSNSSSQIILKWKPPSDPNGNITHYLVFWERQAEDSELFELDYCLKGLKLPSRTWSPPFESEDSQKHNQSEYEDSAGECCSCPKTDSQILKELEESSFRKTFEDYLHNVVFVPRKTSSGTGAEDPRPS
Chain of Insulin receptor (Homo sapiens) (P06213 763-1382 limits assumed): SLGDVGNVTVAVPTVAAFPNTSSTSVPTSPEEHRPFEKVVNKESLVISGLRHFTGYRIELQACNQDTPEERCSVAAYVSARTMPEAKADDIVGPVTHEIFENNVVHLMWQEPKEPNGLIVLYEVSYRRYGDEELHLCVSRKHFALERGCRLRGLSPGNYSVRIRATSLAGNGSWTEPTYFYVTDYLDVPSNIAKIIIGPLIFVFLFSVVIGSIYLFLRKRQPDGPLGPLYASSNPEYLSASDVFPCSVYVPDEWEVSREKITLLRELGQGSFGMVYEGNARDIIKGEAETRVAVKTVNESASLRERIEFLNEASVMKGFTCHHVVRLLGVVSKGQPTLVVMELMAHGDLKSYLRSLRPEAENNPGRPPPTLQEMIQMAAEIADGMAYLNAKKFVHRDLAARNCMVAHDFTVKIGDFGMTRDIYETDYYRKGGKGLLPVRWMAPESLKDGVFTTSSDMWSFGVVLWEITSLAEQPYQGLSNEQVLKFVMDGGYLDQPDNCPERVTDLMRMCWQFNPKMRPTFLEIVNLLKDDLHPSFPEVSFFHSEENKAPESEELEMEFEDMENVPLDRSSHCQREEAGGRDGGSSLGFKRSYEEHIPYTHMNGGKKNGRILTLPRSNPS

[17] = target: Tyrosine-protein kinase ABL2 (Homo sapiens) (UniProt P42684); assay: Inhibition of Arg (unknown origin) at 0.19 uM relative to control
[18] = target: Tyrosine-protein kinase BTK (Homo sapiens) (UniProt Q06187); assay: Inhibition of BTK (unknown origin) at 0.19 uM relative to control
[19] = test system: Receptor-type tyrosine-protein kinase FLT3 (Homo sapiens), P36888 [D835Y]; assay: Inhibition of Flt3 D835Y mutant (unknown origin) at 0.19 uM relative to control
[20] = target: Tyrosine-protein kinase receptor UFO (Homo sapiens) (UniProt P30530); assay: Inhibition of AXL (unknown origin) at 0.19 uM relative to control
[21] = target: Serine/threonine-protein kinase Sgk3 (Homo sapiens) (UniProt Q96BR1); assay: Inhibition of SGK3 (unknown origin) at 0.19 uM relative to control
[22] = target: Mitogen-activated protein kinase kinase kinase kinase 4 (Homo sapiens) (UniProt O95819); assay: Inhibition of HGK (unknown origin) at 0.19 uM relative to control
Chain of Mitogen-activated protein kinase kinase kinase kinase 4 (Homo sapiens) (O95819 2-1239 limits assumed): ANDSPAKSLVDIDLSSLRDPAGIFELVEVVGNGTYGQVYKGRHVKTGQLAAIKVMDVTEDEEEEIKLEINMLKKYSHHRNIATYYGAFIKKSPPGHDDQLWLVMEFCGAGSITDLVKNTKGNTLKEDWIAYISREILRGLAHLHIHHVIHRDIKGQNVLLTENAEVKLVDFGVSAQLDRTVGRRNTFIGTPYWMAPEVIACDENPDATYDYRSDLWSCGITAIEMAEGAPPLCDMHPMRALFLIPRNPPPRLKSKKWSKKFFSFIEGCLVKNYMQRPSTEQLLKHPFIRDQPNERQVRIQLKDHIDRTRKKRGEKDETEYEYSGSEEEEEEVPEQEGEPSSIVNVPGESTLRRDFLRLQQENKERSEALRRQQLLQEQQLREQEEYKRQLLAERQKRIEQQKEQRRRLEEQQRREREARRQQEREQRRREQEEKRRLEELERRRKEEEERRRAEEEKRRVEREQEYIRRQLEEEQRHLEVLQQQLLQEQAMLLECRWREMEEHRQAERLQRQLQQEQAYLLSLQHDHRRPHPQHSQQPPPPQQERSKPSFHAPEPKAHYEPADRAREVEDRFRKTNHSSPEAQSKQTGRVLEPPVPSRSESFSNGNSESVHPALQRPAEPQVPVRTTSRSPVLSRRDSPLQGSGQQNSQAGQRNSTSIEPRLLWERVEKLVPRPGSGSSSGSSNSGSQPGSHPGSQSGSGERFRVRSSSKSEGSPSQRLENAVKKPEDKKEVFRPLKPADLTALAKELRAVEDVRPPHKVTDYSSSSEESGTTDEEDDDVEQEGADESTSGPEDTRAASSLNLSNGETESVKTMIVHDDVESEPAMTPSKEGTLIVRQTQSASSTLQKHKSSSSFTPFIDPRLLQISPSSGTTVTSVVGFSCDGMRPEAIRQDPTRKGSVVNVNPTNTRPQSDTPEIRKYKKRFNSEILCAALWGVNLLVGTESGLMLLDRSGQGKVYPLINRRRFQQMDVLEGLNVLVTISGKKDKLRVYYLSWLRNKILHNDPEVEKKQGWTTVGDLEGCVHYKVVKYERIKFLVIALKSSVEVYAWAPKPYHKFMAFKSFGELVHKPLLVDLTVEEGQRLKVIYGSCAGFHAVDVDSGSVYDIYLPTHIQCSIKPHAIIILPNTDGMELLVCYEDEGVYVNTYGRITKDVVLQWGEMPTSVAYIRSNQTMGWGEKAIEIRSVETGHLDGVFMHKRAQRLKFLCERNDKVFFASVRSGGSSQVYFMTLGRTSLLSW

[23] = Cmax in C57BL/6J mouse at 30 mg/kg, po by LC-MS/MS analysis; type: ADME, organism-based; parameters: dose 30 mg/kg, route oral; conditions: in vivo
How it was run: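 C57BL/6J mice received a single oral dose of 30 mg/kg as a suspension in 0.5% methylcellulose. Plasma Cmax and AUC are reported as the average of two animals.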

[24] = target: Maternal embryonic leucine zipper kinase (Homo sapiens) (UniProt Q14680); assay: Inhibition of MELK (unknown origin) at 0.164 uM relative to control
Chain of Maternal embryonic leucine zipper kinase (Homo sapiens) (Q14680 whole entry, looked up): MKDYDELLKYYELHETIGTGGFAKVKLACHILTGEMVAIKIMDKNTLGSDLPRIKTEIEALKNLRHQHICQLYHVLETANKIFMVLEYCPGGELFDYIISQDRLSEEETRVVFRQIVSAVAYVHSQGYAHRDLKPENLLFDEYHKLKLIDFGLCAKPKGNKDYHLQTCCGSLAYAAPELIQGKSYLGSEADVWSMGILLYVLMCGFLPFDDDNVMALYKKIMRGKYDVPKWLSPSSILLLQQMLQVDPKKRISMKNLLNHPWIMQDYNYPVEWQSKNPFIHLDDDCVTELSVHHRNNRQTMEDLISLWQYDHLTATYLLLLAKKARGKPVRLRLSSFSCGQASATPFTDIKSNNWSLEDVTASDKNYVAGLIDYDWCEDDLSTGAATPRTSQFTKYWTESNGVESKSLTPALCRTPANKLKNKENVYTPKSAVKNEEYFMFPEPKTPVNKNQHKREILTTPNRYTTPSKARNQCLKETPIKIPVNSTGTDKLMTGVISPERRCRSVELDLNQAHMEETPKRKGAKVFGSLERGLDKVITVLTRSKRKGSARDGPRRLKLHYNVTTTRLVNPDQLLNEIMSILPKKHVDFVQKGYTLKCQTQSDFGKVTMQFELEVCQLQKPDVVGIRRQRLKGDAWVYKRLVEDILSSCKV

[25] = target: SRSF protein kinase 3 (Homo sapiens) (UniProt Q9UPE1); assay: Inhibition of MSSK1 (unknown origin) at 0.164 uM relative to control
[26] = target: Ephrin type-A receptor 4 (Homo sapiens) (UniProt P54764); assay: Inhibition of EPHA4 (unknown origin) at 0.164 uM relative to control
[27] = target: Interleukin-1 receptor-associated kinase 4 (Homo sapiens) (UniProt Q9NWZ3); assay: Inhibition of IRAK4 (unknown origin) at 0.164 uM relative to control
[28] = target: Serine/threonine-protein kinase Sgk1 (Homo sapiens) (UniProt O00141); assay: Inhibition of SGK1 (unknown origin) at 0.164 uM relative to control
[29] = target: Mitogen-activated protein kinase 11 (Homo sapiens) (UniProt Q15759); assay: Inhibition of p38-beta2 (unknown origin) at 0.164 uM relative to control
Chain of Mitogen-activated protein kinase 11 (Homo sapiens) (Q15759 whole entry, canonical isoform): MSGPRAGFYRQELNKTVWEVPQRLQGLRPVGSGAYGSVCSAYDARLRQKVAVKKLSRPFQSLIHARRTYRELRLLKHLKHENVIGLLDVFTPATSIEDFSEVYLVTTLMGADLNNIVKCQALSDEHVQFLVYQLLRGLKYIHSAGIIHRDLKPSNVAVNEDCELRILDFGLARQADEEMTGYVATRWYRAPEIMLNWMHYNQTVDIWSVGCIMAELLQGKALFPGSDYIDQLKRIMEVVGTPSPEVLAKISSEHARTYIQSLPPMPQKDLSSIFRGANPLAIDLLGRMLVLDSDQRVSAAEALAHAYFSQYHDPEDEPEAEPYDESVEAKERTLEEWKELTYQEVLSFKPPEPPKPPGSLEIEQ

[30] = target: Casein kinase I isoform alpha (Homo sapiens) (UniProt P48729); assay: Inhibition of CSNK1A1 (unknown origin) at 0.164 uM relative to control
[31] = target: Casein kinase I isoform gamma-1 (Homo sapiens) (UniProt Q9HCP0); assay: Inhibition of CK1-gamma1 (unknown origin) at 0.164 uM relative to control
[32] = target: Ephrin type-A receptor 2 (Homo sapiens) (UniProt P29317); assay: Inhibition of EPHA2 (unknown origin) at 0.164 uM relative to control
[33] = target: Proto-oncogene tyrosine-protein kinase ROS (Homo sapiens) (UniProt P08922); assay: Inhibition of ROS (unknown origin) at 0.164 uM relative to control
[34] = target: Serine/threonine-protein kinase PAK 4 (Homo sapiens) (UniProt O96013); assay: Inhibition of PAK4 (unknown origin) at 0.164 uM relative to control
[35] = target: Serine/threonine-protein kinase BRSK2 (Homo sapiens) (UniProt Q8IWQ3); assay: Inhibition of BRSK2 (unknown origin) at 0.164 uM relative to control
[36] = target: RAF proto-oncogene serine/threonine-protein kinase (Homo sapiens) (UniProt P04049); assay: Inhibition of c-Raf (unknown origin) at 0.164 uM relative to control
[37] = target: Tyrosine-protein kinase Lck (Homo sapiens) (UniProt P06239); assay: Inhibition of LCK (unknown origin) at 0.164 uM relative to control
[38] = target: Death-associated protein kinase 1 (Homo sapiens) (UniProt P53355); assay: Inhibition of DAPK1 (unknown origin) at 0.45 uM relative to control

inhibition [1]: 8%
inhibition [2]: 2%
inhibition [3]: -3.3%
inhibition [4]: 6.3%
inhibition [5]: 3.3%
inhibition [6]: 4.3%
inhibition [7]: 97%
inhibition [8]: 1.7%
inhibition [9]: 0%
inhibition [10]: 3%
inhibition [11]: 3.3%
inhibition [12]: -3%
inhibition [13]: -8%
inhibition [14]: 18%
inhibition [15]: 4.7%
inhibition [16]: 1.7%
inhibition [17]: 57%
inhibition [18]: -1.7%
inhibition [19]: 93.7%
inhibition [20]: -2.3%
inhibition [21]: 4%
inhibition [22]: 72%
SMILES: Cc1[nH]nc(C2CC2)c1-c1ccc2c(-c3ccc(N4CCN(C)CC4)nc3)n[nH]c2c1

Cmax [23]: 4940 ng/mL
inhibition [24]: 10.7%
inhibition [25]: 0.7%
inhibition [26]: -2.3%
inhibition [27]: -7.7%
inhibition [28]: 0.3%
inhibition [29]: 1.7%
inhibition [30]: 5%
inhibition [31]: -2.7%
inhibition [32]: -2.3%
inhibition [33]: 4%
inhibition [34]: 5.7%
inhibition [35]: -6.7%
inhibition [36]: 10%
inhibition [37]: 17.3%
SMILES: COC(=O)Nc1cc(-c2c(C3CC3)n[nH]c2C)cc2[nH]ncc12

SMILES: Cc1n[nH]c(C)c1-c1ccc2c(NC(=O)c3ccc(N4CCN(C)CC4)cc3)n[nH]c2c1
inhibition [38]: -1.3%
